Consider ten compounds from ChEMBL document CHEMBL1132955 (J Med Chem, 2000).

Molecules are shown by their SMILES.

The test system of experiment [1] is Human alphaherpesvirus 3. In words: Evaluated for the anti-VZV activity, the concentration of compounds in uM required to reduce VZV OKA Plaque formation after 5 days in HEL cell cultures compared to untreated controls. The class given is functional, organism-based. Particulars: Human alphaherpesvirus 3, oka, 120 h. In outline: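 Confluent HEL fibroblasts infected with VZV at 20 PFU/well. Residual virus removed after 1-2 h adsorption. Cells then kept in MEM with 2% inactivated FCS, 1% L-glutamine and 0.3% sodium bicarbonate plus serial compound dilutions. OKA and YS strains are TK-competent; 07 and YS-R are TK-deficient.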

In experiment [2] the test system is Human alphaherpesvirus 3. Nature of the experiment: (§1) cytostatic concentration required to reduce the HEL cell number by 50%. after 5 days in the absence of virus. The class given is functional. Particulars: Human alphaherpesvirus 3, HEL, 120 h. In outline:
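HEL cells in 96-well plates treated with graded compound concentrations without virus for 5 days. Cells then trypsinized and counted with a Coulter counter.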

The subject of experiment [3] is Human alphaherpesvirus 3. In words: (§2) Minimal cytotoxic concentration, the concentration required to cause a microscopically visible alteration of normal cell morphology. The class given is functional. In outline:
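Uninfected HEL cell cultures exposed to graded compound concentrations. Morphology inspected by microscope. MCC is the lowest concentration producing a visible change in normal cell morphology.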

Experiment [4] has as its system Human alphaherpesvirus 3. In words: Evaluated for the anti-VZV, the concentration of compounds in uM required to reduce VZVTK-YS-R ( thymidine kinase-deficient strain ) plaque formation after 5 days in HEL cell cultures compared to untreated controls. The class given is functional, organism-based. Particulars: Human alphaherpesvirus 3, tkys-r, 120 h.
Experiment [5] relates to Human alphaherpesvirus 3. Nature of the experiment: Evaluated for the anti-VZV, the concentration of compounds in uM required to reduce VZVTK-07 ( thymidine kinase-deficient strain ) plaque formation after 5 days in HEL cell cultures compared to untreated controls. In kind it is functional, organism-based. Particulars: Human alphaherpesvirus 3, tk-07, HEL, 120 h.
For experiment [6], the system named is Human alphaherpesvirus 3. Nature of the experiment: Evaluated for the anti-VZV activity, the concentration of compounds in uM required to reduce VZV […] plaque formation after 5 days in HEL cell cultures compared to untreated controls. The class given is functional, organism-based. Particulars: Human alphaherpesvirus 3, ys, 120 h.
In experiment [7] the test system is Human alphaherpesvirus 3. In words: Evaluated for the anti-VZV activity, the concentration of compounds in uM required to reduce VZV OKA plaque formation after 5 days in HEL cell cultures compared to untreated controls. The class given is functional, organism-based. To be noted: Human alphaherpesvirus 3, oka, 120 h. In outline:
(§3)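 Confluent HEL fibroblasts infected with VZV at 20 PFU/well. Residual virus removed after 1-2 h adsorption. Cells then kept in MEM with 2% inactivated FCS, 1% L-glutamine and 0.3% sodium bicarbonate plus serial compound dilutions. […] OKA and YS strains are TK-competent; 07 and YS-R are TK-deficient.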

Experiment [8] relates to Human alphaherpesvirus 3. In words: Evaluated for the anti-VZV activity, which is the concentration of compounds in uM required to reduce VZV YS plaque formation after 5 days in HEL cell cultures compared to untreated controls. Particulars: Human alphaherpesvirus 3, ys, 120 h. The class given is functional, organism-based. Summed up:
as §3

Experiment [9] concerns Human alphaherpesvirus 3. Nature of the experiment: Evaluated for the anti-VZV, the concentration of compounds in uM required to reduce VZV TK-YS-R ( thymidine kinase-deficient strain ) plaque formation after 5 days in HEL cell cultures compared to untreated controls. In kind it is functional, organism-based. Particulars: Human alphaherpesvirus 3, ys-r, 120 h. Summed up:
as §3

Experiment [10] relates to Human alphaherpesvirus 3. In words: Evaluated for the anti-VZV activity, the concentration of compounds in uM required to reduce VZV TK-07 (thymidine kinase-deficient strain ) plaque formation after 5 days in HEL cell cultures compared to untreated controls. Particulars: Human alphaherpesvirus 3, tk-07, HEL, 120 h.
Experiment [11] has as its system Human alphaherpesvirus 3. Nature of the experiment: Evaluated for the anti-VZV activity, the concentration required to reduce VZV YS plaque formation after 5 days in HEL cell cultures compared to untreated controls. The class given is functional, organism-based. To be noted: Human alphaherpesvirus 3, ys, 120 h. Summed up: as §3
Experiment [12] deals with Human alphaherpesvirus 3. In words: Evaluated for the anti-VZV, the concentration required to reduce VZVTK-YS-R ( thymidine kinase-deficient strain ) plaque formation after 5 days in HEL cell cultures compared to untreated controls. The class given is functional, organism-based. To be noted: Human alphaherpesvirus 3, ys-r, 120 h. In outline:
as §3

In experiment [13] the test system is Human alphaherpesvirus 3. In words: Evaluated for the anti-VZV activity, the concentration required to reduce VZV OKA plaque formation after 5 days in HEL cell cultures compared to untreated controls. In kind it is functional, organism-based. To be noted: Human alphaherpesvirus 3, oka, 120 h. In outline: as §3
Experiment [14] deals with Human alphaherpesvirus 3. In words: Evaluated for the anti-VZV, the concentration required to reduce VZV TK -07 ( thymidine kinase-deficient strain ) plaque formation after 5 days in HEL cell cultures compared to untreated controls. The class given is functional, organism-based. Particulars: Human alphaherpesvirus 3, tk-07, HEL, 120 h. Summed up: as §3
Experiment [15] concerns Human alphaherpesvirus 3. The description is as §1. In kind it is functional. To be noted: Human alphaherpesvirus 3, t, 120 h. In outline: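 HEL fibroblasts, grown in MEM with 10% inactivated FCS, 1% L-glutamine and 0.3% sodium bicarbonate, were treated in 96-well cultures with varying compound concentrations for 5 days without virus. Cells were then trypsinized and counted with a Coulter counter. The value is the concentration giving 50% reduction in cell number.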

Experiment [16] deals with Human alphaherpesvirus 3. Described as §2. Particulars: Human alphaherpesvirus 3, t. The class given is functional.

With `CCCCCCCCCCc1cc2cn([C@H]3C[C@H](O)[C@@H](CO)O3)c(=O)nc2o1`, the EC50 in the experiment with Human alphaherpesvirus 3 [1] is 15 nM; in the experiment on Human alphaherpesvirus 3 [4], greater than 50000 nM; with Human alphaherpesvirus 3 [5], greater than 50000 nM; in the experiment with Human alphaherpesvirus 3 [6], 8 nM. Besides, the CC50 with Human alphaherpesvirus 3 [2] was greater than 50000 nM. The same compound displayed an MCC in the experiment on Human alphaherpesvirus 3 [3] greater than 50 µM.
Regarding `O=c1nc2oc(-c3ccc(Cl)cc3)cc2cn1[C@H]1C[C@H](O)[C@@H](CO)O1`, the EC50 in the experiment with Human alphaherpesvirus 3 [1] is 100 nM; in the experiment with Human alphaherpesvirus 3 [4] it was greater than 50000 nM; in the experiment on Human alphaherpesvirus 3 [5], greater than 50000 nM; in the experiment with Human alphaherpesvirus 3 [6] it was 100 nM. In addition, the MCC in the experiment with Human alphaherpesvirus 3 [3] was 200 µM.
With `CCCCCCCCCc1cc2cn([C@H]3C[C@H](O)[C@@H](CO)O3)c(=O)nc2o1`, the EC50 was 20 nM in the experiment on Human alphaherpesvirus 3 [1], greater than 200000 nM with Human alphaherpesvirus 3 [4], greater than 200000 nM in the experiment on Human alphaherpesvirus 3 [5] and 20 nM with Human alphaherpesvirus 3 [6]. The cytotoxic concentration (CC50) in the experiment on Human alphaherpesvirus 3 [2] is greater than 200000 nM. The MCC in the experiment with Human alphaherpesvirus 3 [3] was greater than 200 µM.
As for `CCCCCCCCc1ccc(-c2cc3cn([C@H]4C[C@H](O)[C@@H](CO)O4)c(=O)nc3o2)cc1`, the half-maximal effective concentration (EC50) in the experiment on Human alphaherpesvirus 3 [1] was 40 nM; in the experiment with Human alphaherpesvirus 3 [4], greater than 20000 nM; with Human alphaherpesvirus 3 [5] it was greater than 20000 nM; in the experiment on Human alphaherpesvirus 3 [6] it was 27 nM. This compound displayed a CC50 in the experiment with Human alphaherpesvirus 3 [2] greater than 200000 nM. The same compound showed an MCC with Human alphaherpesvirus 3 [3] greater than 20 µM.
In the experiment on Human alphaherpesvirus 3 [2], `CCCCCCCCc1cc2cn([C@H]3C[C@H](O)[C@@H](CO)O3)c(=O)nc2o1` returned a CC50 greater than 50000 nM. Further, the EC50 in the experiment with Human alphaherpesvirus 3 [7] was 8 nM; with Human alphaherpesvirus 3 [4], greater than 50000 nM; in the experiment with Human alphaherpesvirus 3 [5], greater than 50000 nM; with Human alphaherpesvirus 3 [6], 24 nM. This compound also registered an MCC in the experiment with Human alphaherpesvirus 3 [3] greater than 50 µM.
Turning to `Cc1ccc(-c2cc3cn([C@H]4C[C@H](O)[C@@H](CO)O4)c(=O)nc3o2)cc1`, the EC50 was 60 nM in the experiment on Human alphaherpesvirus 3 [8], 60 nM with Human alphaherpesvirus 3 [7], greater than 200000 nM with Human alphaherpesvirus 3 [9] and 103000 nM in the experiment on Human alphaherpesvirus 3 [10]. In addition, the CC50 in the experiment with Human alphaherpesvirus 3 [2] was greater than 200000 nM. Moreover, the MCC with Human alphaherpesvirus 3 [3] was greater than 200 µM.
`O=c1nc2oc(-c3ccc(Br)cc3)cc2cn1[C@H]1C[C@H](O)[C@@H](CO)O1`: the concentration giving a half-maximal response (EC50) with Human alphaherpesvirus 3 [1] is 500 nM; with Human alphaherpesvirus 3 [4], greater than 50000 nM; in the experiment with Human alphaherpesvirus 3 [5], greater than 50000 nM; with Human alphaherpesvirus 3 [6], 500 nM. Besides, in the experiment with Human alphaherpesvirus 3 [3], the MCC turned out to be 50 µM.
Consider `O=c1nc2oc(-c3ccccc3)cc2cn1[C@H]1C[C@H](O)[C@@H](CO)O1`, for which, in the experiment on Human alphaherpesvirus 3 [2], the cytotoxic concentration (CC50) is greater than 200000 nM. The EC50 with Human alphaherpesvirus 3 [11] is 160 nM; in the experiment with Human alphaherpesvirus 3 [12] it was 162000 nM; in the experiment with Human alphaherpesvirus 3 [13] it was 280 nM; with Human alphaherpesvirus 3 [14], greater than 200000 nM. Besides, the MCC in the experiment with Human alphaherpesvirus 3 [3] is greater than 200 µM.
`Nc1nc2c(ncn2COCCO)c(=O)[nH]1` [ACYCLOVIR] yielded a 50% cytotoxic concentration (CC50) in the experiment on Human alphaherpesvirus 3 [2] greater than 200000 nM. Further, the MCC in the experiment on Human alphaherpesvirus 3 [3] was greater than 200 µM.
In the case of `O=c1[nH]c(=O)n([C@H]2C[C@H](O)[C@@H](CO)O2)cc1/C=C/Br` [BRIVUDINE], the EC50 with Human alphaherpesvirus 3 [1] was 3 nM; with Human alphaherpesvirus 3 [4], greater than 150000 nM; in the experiment on Human alphaherpesvirus 3 [5], greater than 150000 nM; with Human alphaherpesvirus 3 [6] it was 3 nM. In the experiment on Human alphaherpesvirus 3 [15], this compound had a half-maximal cytotoxic concentration (CC50) greater than 400000 nM. The same compound returned an MCC in the experiment on Human alphaherpesvirus 3 [16] greater than 400 µM.

The term EC50 denotes the midpoint of the concentration-response curve. Low values mean higher potency in that assay, high ones lower potency in that assay. Usually CC50 stands for the concentration giving 50% cytotoxicity.
